Publication PMC2857698 (Biochemistry, 2010)
Where “and” joins values, the source holds several entries; their conditions need not be identical. Equal values may be shown once. Read-outs that look alike come from different tables or passages of the source.

Assays:
[1] = system: EH domain of EHD1; assay: ITC of NPF peptides binding to EHD1 EH; set-up: species or system mouse; settings: ITC, 25 mM MOPS pH 7.0, 1 mM CaCl2
Method in brief: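 Mouse EHD1 EH domain (V437–E534) expressed as a GST fusion, purified on glutathione resin and thrombin-cleaved on beads. Protein and peptides were dialysed at 4°C against 25 mM MOPS pH 7.0, 1 mM CaCl2, with KCl varied where applicable. ITC was run at 20°C unless stated (5–25°C), with 50–200 μM protein in the cell and peptide titrant 10-fold higher. Single-site fit gave Ka, n and ΔH; ΔG = −RTlnKa, and TΔS came from ΔG = ΔH − TΔS.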

[2] = target: Rsn5-NPF1 peptide (first NPF motif of Rabenosyn-5) (UniProt Q9H1K0); assay: ITC; settings: pH 7.0; 20 C; 0 mM KCl added; 1 mM CaCl2; 25 mM MOPS pH 7.0
Rsn5-NPF1 peptide (first NPF motif of Rabenosyn-5), sequence (Q9H1K0 whole entry, looked up, the tested form may be a part): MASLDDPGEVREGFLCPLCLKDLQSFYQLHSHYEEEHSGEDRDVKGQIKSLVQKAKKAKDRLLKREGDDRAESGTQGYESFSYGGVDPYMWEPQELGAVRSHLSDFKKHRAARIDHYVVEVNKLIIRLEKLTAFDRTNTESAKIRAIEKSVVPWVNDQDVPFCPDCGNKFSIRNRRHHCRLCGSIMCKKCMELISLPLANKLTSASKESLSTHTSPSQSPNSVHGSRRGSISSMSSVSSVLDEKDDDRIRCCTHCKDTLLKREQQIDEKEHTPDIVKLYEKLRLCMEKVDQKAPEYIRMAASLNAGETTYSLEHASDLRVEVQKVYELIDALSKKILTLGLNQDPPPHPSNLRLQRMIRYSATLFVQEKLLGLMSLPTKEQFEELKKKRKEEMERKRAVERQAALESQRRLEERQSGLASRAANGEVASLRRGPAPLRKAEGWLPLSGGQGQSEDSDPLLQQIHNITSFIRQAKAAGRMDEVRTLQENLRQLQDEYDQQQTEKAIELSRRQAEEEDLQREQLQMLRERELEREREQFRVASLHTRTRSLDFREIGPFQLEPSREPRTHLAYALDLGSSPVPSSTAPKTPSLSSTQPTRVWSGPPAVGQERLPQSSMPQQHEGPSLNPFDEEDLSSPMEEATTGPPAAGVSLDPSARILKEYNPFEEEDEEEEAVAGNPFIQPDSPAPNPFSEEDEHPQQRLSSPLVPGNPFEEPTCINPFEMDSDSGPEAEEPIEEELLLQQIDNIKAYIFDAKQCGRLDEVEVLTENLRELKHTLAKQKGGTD

[3] = target: Rsn5-NPF1 peptide (first NPF motif of Rabenosyn-5) (UniProt Q9H1K0); assay: ITC; settings: pH 7.0; 20 C; 0 mM KCl added; 1 mM CaCl2; 25 mM MOPS pH 7.0; remark: listed apart in the source
[4] = target: EH domain of EHD1 (mouse), residues V437 to E534 (mouse) (UniProt Q9WVK4)
[5] = target: T1, EH domain of Reps1; assay: ITC
T1 chain: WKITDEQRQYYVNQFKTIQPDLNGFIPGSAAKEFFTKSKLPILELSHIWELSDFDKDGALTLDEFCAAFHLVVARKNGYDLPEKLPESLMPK

[6] = target: T2, EH domain of EHD1 (mouse), residues V437 to E534 (mouse, UniProt Q9WVK4 437-534); assay: ITC
T2 sequence (looked up): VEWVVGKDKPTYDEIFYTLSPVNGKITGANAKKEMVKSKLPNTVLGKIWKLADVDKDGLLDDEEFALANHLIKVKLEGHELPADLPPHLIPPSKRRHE

[7] = target: T2, EH domain of EHD1 (mouse), residues …; assay: ITC; remark: listed apart in the source
[8] = target: T2, EH domain of EHD1 (mouse), residues …; assay: ITC; remark: listed apart in the source
[9] = target: T2, EH domain of EHD1 (mouse), residues …; assay: ITC; remark: listed apart in the source
[10] = target: T2, EH domain of EHD1 (mouse), residues …; assay: ITC; remark: listed apart in the source
[11] = target: T2, EH domain of EHD1 (mouse), residues …; assay: ITC; remark: listed apart in the source
[12] = target: T2, EH domain of EHD1 (mouse), residues …; assay: ITC; remark: listed apart in the source
[13] = target: T2, EH domain of EHD1 (mouse), residues …; assay: ITC; remark: listed apart in the source
[14] = target: T2, EH domain of EHD1 (mouse), residues …; assay: ITC; remark: listed apart in the source
[15] = target: T2, EH domain of EHD1 (mouse), residues …; assay: ITC; remark: listed apart in the source
[16] = target: T2, EH domain of EHD1 (mouse), residues …; assay: ITC; remark: listed apart in the source
[17] = target: T2, EH domain of EHD1 (mouse), residues …; assay: ITC; remark: listed apart in the source
[18] = target: T2, EH domain of EHD1 (mouse), residues …; assay: ITC; remark: listed apart in the source

Molecule: Ac-YESTNPFTAK-NH2 [Rfp2-NPF2]
- Ka ([1]; 5.0 °C): 17800 M⁻¹
- TΔS ([1]; 5.0 °C): -3.867 kcal/mol
- ΔH ([1]; 5.0 °C): -9.279 kcal/mol
- ΔS ([1]; 5.0 °C): −13.9 cal mol^−1 K^−1
- Ka ([1]; 10.0 °C): 12800 M⁻¹
- TΔS ([1]; 10.0 °C): -4.729 kcal/mol
- ΔG ([1]; 10.0 °C): -5.316 kcal/mol
- ΔH ([1]; 10.0 °C): -10.04 kcal/mol
- ΔS ([1]; 10.0 °C): −16.7 cal mol^−1 K^−1
- Ka ([1]; 15.0 °C): 9390 M⁻¹
- TΔS ([1]; 15.0 °C): -5.562 kcal/mol
- ΔG ([1]; 15.0 °C): -5.233 kcal/mol
- ΔH ([1]; 15.0 °C): -10.79 kcal/mol
- ΔS ([1]; 15.0 °C): −19.3 cal mol^−1 K^−1
- TΔS ([1]; 20.0 °C): -6.802 kcal/mol
- ΔG ([1]; 20.0 °C): -5.122 kcal/mol
- ΔH ([1]; 20.0 °C): -11.92 kcal/mol
- ΔS ([1]; 20.0 °C): −23.2 cal mol^−1 K^−1
- Ka ([1]; 20 °C, KCl 75.0 mM): 6460 M⁻¹
- TΔS ([1]; 20 °C, KCl 75.0 mM): -6.744 kcal/mol
- ΔG ([1]; 20 °C, KCl 75.0 mM): -5.106 kcal/mol
- ΔH ([1]; 20 °C, KCl 75.0 mM): -11.84 kcal/mol
- ΔS ([1]; 20 °C, KCl 75.0 mM): −23.0 cal mol^−1 K^−1
- Ka ([1]; 20 °C, KCl 150.0 mM): 6910 M⁻¹
- TΔS ([1]; 20 °C, KCl 150.0 mM): -6.802 kcal/mol
- ΔG ([1]; 20 °C, KCl 150.0 mM): -5.145 kcal/mol
- ΔH ([1]; 20 °C, KCl 150.0 mM): -11.96 kcal/mol
- ΔS ([1]; 20 °C, KCl 150.0 mM): −23.2 cal mol^−1 K^−1
- Ka ([1]; 20 °C, KCl 300.0 mM): 7490 M⁻¹
- TΔS ([1]; 20 °C, KCl 300.0 mM): -6.568 kcal/mol
- ΔG ([1]; 20 °C, KCl 300.0 mM): -5.192 kcal/mol
- ΔH ([1]; 20 °C, KCl 300.0 mM): -11.77 kcal/mol
- ΔS ([1]; 20 °C, KCl 300.0 mM): −22.4 cal mol^−1 K^−1
- Ka ([1]; 20 °C, KCl 450.0 mM): 7810 M⁻¹
- TΔS ([1]; 20 °C, KCl 450.0 mM): -6.069 kcal/mol
- ΔG ([1]; 20 °C, KCl 450.0 mM): -5.217 kcal/mol
- ΔH ([1]; 20 °C, KCl 450.0 mM): -11.29 kcal/mol
- ΔS ([1]; 20 °C, KCl 450.0 mM): −20.7 cal mol^−1 K^−1
- Ka ([1]; 25.0 °C): 4700 M⁻¹
- TΔS ([1]; 25.0 °C): -8.32 kcal/mol
- ΔG ([1]; 25.0 °C): -5.005 kcal/mol
- ΔH ([1]; 25.0 °C): -13.32 kcal/mol
- ΔS ([1]; 25.0 °C): −27.9 cal mol^−1 K^−1

Molecule: EHD1 EH domain (EH domain-containing protein 1, C-terminal EH domain)
- ΔH [2]: -11.3 kcal/mol
- ΔH [3]: -11.3 kcal/mol

Molecule: Rabenosyn-5 peptide containing two NPF motifs
- stoichiometry N [4]: 2

Molecule: Ac-YESTNPFTAK-NH2 [Rfp2-NPF2, peptide of NPF2 of Rab11-Fip2 (Ac-YESTNPFTAK-NH2)]
- Ka [5]: 2000 M⁻¹
- Ka [6]: 6460 M⁻¹
- dH [6]: -11.8 kcal/mol
- stoichiometry N [6]: 0.96
- Ka [7]: 6910 M⁻¹
- dH [7]: -12 kcal/mol
- stoichiometry N [7]: 1.02
- Ka [8]: 7490 M⁻¹
- dH [8]: -11.8 kcal/mol
- stoichiometry N [8]: 0.99
- Ka [9]: 7810 M⁻¹
- dH [9]: -11.3 kcal/mol
- stoichiometry N [9]: 1.04
- Ka [10]: 17800 M⁻¹
- dH [10]: -9.28 kcal/mol
- stoichiometry N [10]: 0.97
- Ka [11]: 12800 M⁻¹
- dH [11]: -10 kcal/mol
- stoichiometry N [11]: 1.02
- Ka [12]: 9390 M⁻¹
- dH [12]: -10.8 kcal/mol
- stoichiometry N [12]: 1.03
- Ka [13]: 6640 M⁻¹ and 7030 M⁻¹
- dH [13]: -11.9 kcal/mol and -11.8 kcal/mol
- stoichiometry N [13]: 1.03 and 1.01
- Ka [14]: 4700 M⁻¹
- dH [14]: -13.3 kcal/mol
- stoichiometry N [14]: 0.99

Molecule: Ac-GPSLNPFDEED-NH2 [Rsn5-NPF1, peptide of NPF1 of Rabenosyn-5 (Ac-GPSLNPFDEED-NH2)]
- Ka [5]: 2000 M⁻¹
- Ka [15]: 302000 M⁻¹
- dH [15]: -10.4 kcal/mol
- stoichiometry N [15]: 0.97
- Ka [16]: 168000 M⁻¹
- dH [16]: -10.4 kcal/mol
- stoichiometry N [16]: 0.97
- Ka [6]: 115000 M⁻¹
- dH [6]: -10.3 kcal/mol
- stoichiometry N [6]: 0.95
- Ka [17]: 86500 M⁻¹
- dH [17]: -10.9 kcal/mol
- stoichiometry N [17]: 0.99
- Ka [18]: 65000 M⁻¹
- dH [18]: -10.5 kcal/mol
- stoichiometry N [18]: 1.05
- Ka [7]: 53000 M⁻¹
- dH [7]: -10.5 kcal/mol
- stoichiometry N [7]: 1.09
- Ka [8]: 24800 M⁻¹
- dH [8]: -10.3 kcal/mol
- stoichiometry N [8]: 1.04
- Ka [9]: 17800 M⁻¹
- dH [9]: -10.4 kcal/mol
- stoichiometry N [9]: 1.04
- Ka [10]: 2.03e+06 M⁻¹
- dH [10]: -8.99 kcal/mol
- stoichiometry N [10]: 0.98
- Ka [11]: 1.71e+06 M⁻¹
- dH [11]: -9.68 kcal/mol
- stoichiometry N [11]: 0.98
- Ka [12]: 1.1e+06 M⁻¹
- dH [12]: -10.4 kcal/mol
- stoichiometry N [12]: 0.99
- Ka [13]: 814000 M⁻¹ and 861000 M⁻¹
- dH [13]: -11.3 kcal/mol
- stoichiometry N [13]: 0.98 and 1.02
- Ka [14]: 606000 M⁻¹
- dH [14]: -11.9 kcal/mol
- stoichiometry N [14]: 0.98
